According to ChEMBL document CHEMBL5236549, “Discovery of 2-Sulfinyl-Diazabicyclooctane Derivatives, Potential Oral β-Lactamase Inhibitors for Infections Caused by Serine β-Lactamase-Producing Enterobacterales” (J Med Chem, 2021):

Key:
Klebsiella pneumoniae [1] = assay: Antibacterial activity against Klebsiella pneumoniae ATCC SR201218 assessed as inhibition of bacterial growth incubated for 16 to 20 hrs by CLSI based two-fold serial dilution method
[2] = Inhibition of bacterial beta-lactamase CTX-M-15 using nitrocefin as substrate incubated for 20 mins; set-up: species or system Bacteria
Klebsiella pneumoniae [3] = assay: Antibacterial activity against Klebsiella pneumoniae ATCC BAA1705 assessed as inhibition of bacterial growth incubated for 16 to 20 hrs by CLSI based two-fold serial dilution method
[4] = Inhibition of bacterial beta-lactamase KPC-2 using nitrocefin as substrate incubated for 20 mins; set-up: species or system Bacteria
Outline: (§1)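 Nitrocefin hydrolysis read by absorbance. Enzyme titrated to give about 0.2 absorbance change over the no-enzyme control. Enzyme added to nitrocefin (final 50 μg/mL) plus inhibitor, no preincubation, read after 20 min at 35 °C. IC50 is 50% reduction of hydrolysis. N = 1.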

Escherichia coli [5] = assay: Antibacterial activity against Escherichia coli ATCC SR09613 assessed as reduction in bacterial growth by measuring minimum […] concentration incubated for 16 to 24 hrs by CLSI based two-fold serial dilution method; format: functional; conditions: time 16-24 hrs
Outline: (§2)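 MPC₁ by broth microdilution: twofold serial dilutions of inhibitor in cation-adjusted Mueller Hinton broth containing ceftibuten at 1 μg/mL. Inoculum about 5 × 10⁴ cfu/well final, set from OD625. Incubation at 35 °C for 16−20 h. […] N = 1.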

[6] = Inhibition of bacterial beta-lactamase CMY-2 using nitrocefin as substrate incubated for 20 mins; set-up: species or system Bacteria
Outline: as §1

Klebsiella pneumoniae [7] = assay: Antibacterial activity against Klebsiella pneumoniae ATCC SR201218 assessed as reduction in bacterial growth by measuring minimum […] concentration incubated for 16 to 24 hrs by CLSI based two-fold serial dilution method; format: functional; conditions: time 16-24 hrs
Outline: as §2

Escherichia coli [8] = assay: Antibacterial activity against Escherichia coli ATCC SR34100 assessed as reduction in bacterial growth by measuring minimum […] concentration incubated for 16 to 24 hrs by CLSI based two-fold serial dilution method; format: functional; conditions: time 16-24 hrs
Outline: as §2

Escherichia coli [9] = assay: Antibacterial activity against Escherichia coli ATCC SR34100 assessed as inhibition of bacterial growth incubated for 16 to 20 hrs by CLSI based two-fold serial dilution method
Escherichia coli [10] = assay: Antibacterial activity against Escherichia coli ATCC SR09613 assessed as inhibition of bacterial growth incubated for 16 to 20 hrs by CLSI based two-fold serial dilution method
Klebsiella pneumoniae [11] = assay: Antibacterial activity against Klebsiella pneumoniae ATCC BAA1705 assessed as reduction in bacterial growth by measuring minimum potentiating concentration incubated for 16 to 20 hrs by CLSI based two-fold serial dilution method; conditions: time 16-20 hrs
[12] = Inhibition of bacterial beta-lactamase OXA-48 using nitrocefin as substrate incubated for 20 mins; set-up: species or system Bacteria
Outline: as §1

[13] = Stability in rat serum assessed as compound remaining at 5 micromol/L incubated for 30 mins by LC-MS/MS analysis; format: ADME, cell-free; conditions: dose 5 µmol/L, read-out: Stability
Outline: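 Pooled rat serum incubated with 5 μmol/L compound for 30 min at 37 °C, in duplicate; aliquot mixed with methanol, centrifuged, supernatant analysed by LC/MS/MS for % remaining.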

[14] = Stability of the compound in phosphate buffer at pH 7.0 assessed as parent compound remaining at 40 degreeC measured after 16 hrs; format: physicochemical; conditions: read-out: Stability
Outline: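 Compound held in pH 7.0 phosphate buffer at 40 °C for 16 h; amount remaining reported as %.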

[15] = Total clearance in rat by LC-MS/MS analysis; format: ADME; conditions: in vivo

Compound	MIC (Klebsiella pneumoniae [1]) [µg/mL]	IC50 [2] [nM]	MIC (Klebsiella pneumoniae [3]) [µg/mL]	IC50 [4] [nM]	MPC (Escherichia coli [5]) [µg/mL]	IC50 [6] [nM]	MPC (Klebsiella pneumoniae [7]) [µg/mL]	MPC (Escherichia coli [8]) [µg/mL]	MIC (Escherichia coli [9]) [µg/mL]	MIC (Escherichia coli [10]) [µg/mL]	MPC (Klebsiella pneumoniae [11]) [µg/mL]	IC50 [12] [nM]	remaining at 0.5 h, 5 µM [13] [%]	remaining at 16 h [14] [%]	clearance [15] [mL/min/kg]
O=C([O-])[C@@H](F)ON1C(=O)N2C[C@H]1CC[C@H]2[S@+]([O-])Cc1c[nH]cn1.[Na+]	> 32	8	32	78	0.125	59	4	1	32	> 32	1	–	–	–	–
O=C([O-])[C@@H](F)ON1C(=O)N2C[C@H]1CC[C@H]2[S@+]([O-])C[C@@H](O)CO.[Na+]	> 32	10	> 32	56	0.125	52	8	1	> 32	> 32	0.25	–	–	–	–
C[S@+]([O-])[C@@H]1CC[C@@H]2CN1C(=O)N2O[C@H](F)C(=O)[O-].[Na+]	> 32	445	32	443	0.5	655	2	0.125	16	32	0.125	32600	–	–	–
CC(=O)NCC[S@@+]([O-])[C@@H]1CC[C@@H]2CN1C(=O)N2O[C@H](F)C(=O)[O-].[Na+]	–	101	> 32	7	0.063	101	8	0.5	> 32	> 32	0.25	–	–	–	–
NS(=O)(=O)[C@@H]1CC[C@@H]2CN1C(=O)N2O[C@H](F)C(=O)[O-].[Na+]	–	249	–	977	–	1110	–	–	–	–	–	–	78	91	19.8
NS(=O)(=O)[C@@H]1CC[C@@H]2CN1C(=O)N2OC(F)(F)C(=O)O.[Na+]	–	104	–	52	–	1340	–	–	–	–	–	–	39	55	84.5
C[S@@+]([O-])[C@@H]1CC[C@@H]2CN1C(=O)N2OC(F)(F)C(=O)[O-].[Na+]	–	5	–	8	–	26	–	–	–	–	–	–	–	17	289
O=C([O-])[C@@H](F)ON1C(=O)N2C[C@H]1CC[C@H]2[S@+]([O-])CCO.[Na+]	> 32	16	–	36	0.125	57	2	0.5	> 32	> 32	1	–	–	–	–
NC(=O)/C(C[S@@+]([O-])[C@@H]1CC[C@@H]2CN1C(=O)N2O[C@H](F)C(=O)[O-])=N\O.[Na+] (stereo in doubt)	> 32	70	> 32	132	0.25	143	32	2	> 32	> 32	2	–	–	–	–
NC(=O)OCC[S@@+]([O-])[C@@H]1CC[C@@H]2CN1C(=O)N2O[C@H](F)C(=O)[O-].[Na+]	> 32	14	> 32	27	0.125	64	4	1	> 32	> 32	1	–	–	–	–
N#CC[S@@+]([O-])[C@@H]1CC[C@@H]2CN1C(=O)N2O[C@H](F)C(=O)[O-].[Na+]	> 32	7	> 32	39	0.125	96	2	0.25	> 32	32	<0.031	–	–	–	–
Cc1nnc(C[S@@+]([O-])[C@@H]2CC[C@@H]3CN2C(=O)N3O[C@H](F)C(=O)[O-])o1.[Na+]	> 32	24	> 32	16	0.125	36	4	1	> 32	> 32	1	–	–	–	–
Nc1ncc(C[S@@+]([O-])[C@@H]2CC[C@@H]3CN2C(=O)N3O[C@H](F)C(=O)[O-])s1.[Na+]	> 32	10	> 32	88	0.5	41	4	1	> 32	> 32	0.25	981	–	–	–
O=C([O-])[C@@H](F)ON1C(=O)N2C[C@H]1CC[C@H]2[S@+]([O-])CF.[Na+]	> 32	6	32	90	0.25	113	2	0.25	32	32	0.5	–	–	–	–
NCC[S@@+]([O-])[C@@H]1CC[C@@H]2CN1C(=O)N2O[C@H](F)C(=O)O.O=C(O)C(F)(F)F	> 32	159	> 32	69	0.5	431	4	0.125	> 32	> 32	<0.031	–	–	–	–
NC(=O)C[S@@+]([O-])[C@@H]1CC[C@@H]2CN1C(=O)N2O[C@H](F)C(=O)[O-].[Na+]	> 32	50	32	35	0.125	57	4	0.25	32	32	0.063	–	–	–	–
O=C([O-])[C@@H](F)ON1C(=O)N2C[C@H]1CC[C@H]2[S@+]([O-])CCCO.[Na+]	> 32	10	> 32	38	0.063	39	2	1	> 32	> 32	0.5	–	–	–	–
